Laboratory results taken from ChEMBL document CHEMBL4251738, “A BODIPY-Tagged Phosphono Peptide as Activity-Based Probe for Human Leukocyte Elastase” (ACS Med Chem Lett, 2018).
The source made the active and inactive calls. No cut-off for these calls is given here.

What was measured:
[1] = target: T1, Neutrophil elastase (Homo sapiens) (UniProt P08246); assay: Irreversible inhibition of human leukocyte elastase assessed as ratio of Kinact to Ki using MeO-Suc-Ala-Ala-Pro-Val-pNA as substrate by spectrophotometric method; details: TDE = time-dependent effect
T1 sequence (whole entry): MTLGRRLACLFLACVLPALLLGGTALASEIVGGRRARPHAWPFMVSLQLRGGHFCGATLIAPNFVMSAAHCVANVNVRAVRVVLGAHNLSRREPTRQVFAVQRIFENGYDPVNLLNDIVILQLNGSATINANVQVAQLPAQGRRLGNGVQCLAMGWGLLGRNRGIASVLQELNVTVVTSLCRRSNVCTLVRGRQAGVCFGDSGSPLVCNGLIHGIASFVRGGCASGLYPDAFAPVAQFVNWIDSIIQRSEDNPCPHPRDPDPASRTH
How it was run: (§1)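 From substrate-consumption progress curves, kobs values (means of duplicates) were plotted against inhibitor concentration. kinac/Ki was derived by linear regression as kinac/Ki = kobs/[I](1 + [S]/Km) + d, where d is an offset. SEM is from that regression.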

[2] = target: T1, Neutrophil elastase (Homo sapiens); assay: Irreversible inhibition of human leukocyte elastase assessed as ratio of Kinact to Ki using MeO-Suc-Ala-Ala-Pro-Val-pNA as substrate incubated over 60 mins by spectrophotometric method; how it was run: as §1
[3] = target: T2, Pancreatic elastase (Sus scrofa) (UniProt P08419+P00772); assay: Inhibition of porcine pancreatic elastase assessed as ratio of Kinact to Ki using MeO-Suc-Ala-Ala-Pro-Val-pNA as substrate incubated over 60 mins by spectrophotometric method; assay type: protein assay; how it was run: as §1
[4] = target: Coagulation factor X (Bos taurus) (UniProt P00743); assay: Inhibition of bovine factor 10a assessed as product formation at 1 uM using Boc-Ile-Glu-Gly-Arg-AMC as substrate incubated over 60 mins by fluorimetric method
Coagulation factor X (Bos taurus), sequence (P00743 41-180 limits assumed): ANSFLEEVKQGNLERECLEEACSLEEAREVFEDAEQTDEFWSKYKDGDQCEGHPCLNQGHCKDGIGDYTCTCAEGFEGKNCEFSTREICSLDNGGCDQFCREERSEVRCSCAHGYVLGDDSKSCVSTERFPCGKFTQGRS
Coagulation factor X (Bos taurus), sequence (P00743 234-492 limits assumed): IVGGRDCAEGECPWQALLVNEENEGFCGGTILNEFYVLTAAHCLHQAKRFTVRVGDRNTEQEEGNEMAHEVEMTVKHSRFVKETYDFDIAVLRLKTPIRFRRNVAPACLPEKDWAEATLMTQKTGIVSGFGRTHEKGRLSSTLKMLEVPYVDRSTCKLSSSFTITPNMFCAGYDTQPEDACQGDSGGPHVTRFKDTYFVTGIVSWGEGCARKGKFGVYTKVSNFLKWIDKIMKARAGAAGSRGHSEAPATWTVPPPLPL
How it was run: (§2)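 Single-point test at 1 μM inhibitor, run in duplicate. Product formation was followed over 60 min. More than 90% product formation after 60 min was scored as no inhibition.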

[5] = target: Prothrombin (Homo sapiens) (UniProt P00734); assay: Inhibition of human thrombin assessed as product formation at 1 uM using Z-Gly-Gly-Arg-AMC as substrate incubated over 60 mins by fluorimetric method; how it was run: as §2
Bos taurus [6] = species on record: Bos taurus; assay: Inhibition of bovine trypsin assessed as product formation at 1 uM using Suc-Ala-Ala-Pro-Arg-pNA as substrate incubated over 60 mins by spectrophotometric method; how it was run: as §2
[7] = target: Cathepsin B (Homo sapiens) (UniProt P07858); assay: Inhibition of human cathepsin B assessed as product formation at 1 uM using Z-Arg-Arg-pNA as substrate incubated over 60 mins by spectrophotometric method; how it was run: as §2
[8] = target: Procathepsin L (Homo sapiens) (UniProt P07711); assay: Inhibition of human cathepsin L assessed as product formation at 1 uM using Z-Phe-Arg-pNA as substrate incubated over 60 mins by spectrophotometric method; how it was run: as §2
Procathepsin L (Homo sapiens), sequence (P07711 114-333 limits assumed): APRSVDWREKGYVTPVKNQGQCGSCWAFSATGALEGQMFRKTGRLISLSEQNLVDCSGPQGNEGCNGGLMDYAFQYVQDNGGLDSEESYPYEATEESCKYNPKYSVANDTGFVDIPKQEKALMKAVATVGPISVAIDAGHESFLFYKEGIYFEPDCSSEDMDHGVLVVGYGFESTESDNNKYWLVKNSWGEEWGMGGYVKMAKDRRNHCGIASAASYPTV

Bos taurus [9] = species on record: Bos taurus; assay: Inhibition of bovine chymotrypsin assessed as product formation at 1 uM using Suc-Ala-Ala-Pro-Phe-pNA as substrate incubated over 60 mins by spectrophotometric method; how it was run: as §2
[10] = target: T1, Neutrophil elastase (Homo sapiens); assay: Irreversible inhibition of human leukocyte elastase at 20 nM using MeO-Suc-Ala-Ala-Pro-Val-pNA as substrate incubated for 30 mins followed by substrate addition
[11] = target: T2, Pancreatic elastase (Sus scrofa); assay: Inhibition of porcine pancreatic elastase assessed as product formation at 1 uM using MeO-Suc-Ala-Ala-Pro-Val-pNA as substrate incubated over 60 mins by spectrophotometric method; assay type: protein assay; how it was run: as §2
Bos taurus [12] = species on record: Bos taurus; assay: Inhibition of bovine chymotrypsin assessed as ratio of Kinact to Ki using Suc-Ala-Ala-Pro-Phe-pNA as substrate incubated over 60 mins by spectrophotometric method; how it was run: as §1
[13] = target: T1, Neutrophil elastase (Homo sapiens); assay: Irreversible inhibition of human leukocyte elastase at 50 nM using MeO-Suc-Ala-Ala-Pro-Val-pNA as substrate incubated for 30 mins followed by substrate addition
[14] = target: T1, Neutrophil elastase (Homo sapiens); assay: Binding affinity to human leukocyte elastase at 2.5 uM after 20 mins by in gel fluorescence detection based SDS-PAGE analysis
How it was run: (§3)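 Varying amounts of HLE were incubated with 2.5 μM fluorescent probe and then run on SDS-PAGE. Labeled HLE was read by in-gel fluorescence as bands at about 29 kDa. The same gel was then stained with Coomassie.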

[15] = target: T1, Neutrophil elastase (Homo sapiens); assay: Binding affinity to human leukocyte elastase at 160 ng after 20 mins by in gel fluorescence detection based SDS-PAGE analysis; how it was run: as §3
[16] = target: T1, Neutrophil elastase (Homo sapiens); assay: Binding affinity to human leukocyte elastase at 2.5 uM after 20 mins by Coomassie brilliant blue G-250 staining based assay; how it was run: as §3
[17] = target: T1, Neutrophil elastase (Homo sapiens); assay: Binding affinity to human leukocyte elastase at 2.5 uM incubated for 20 mins followed by HEK cell lysate addition by in gel fluorescence detection based SDS-PAGE analysis
How it was run: (§4)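 HLE (600 ng) was incubated with 2.5 μM probe for 20 min. HEK cell lysate (9 μg) was added either before or after that incubation. Lysate alone and HLE alone were run as reference lanes. Samples went on SDS-PAGE, read by in-gel fluorescence and then by Coomassie staining.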

[18] = target: T1, Neutrophil elastase (Homo sapiens); assay: Binding affinity to human leukocyte elastase at 2.5 uM incubated for 20 mins post HEK cell lysate addition by in gel fluorescence detection based SDS-PAGE analysis; how it was run: as §4
[19] = target: T1, Neutrophil elastase (Homo sapiens); assay: Binding affinity to human leukocyte elastase at 2.5 uM incubated for 20 mins followed by HEK cell lysate addition by Coomassie brilliant blue G-250 staining based assay; how it was run: as §4
[20] = target: T1, Neutrophil elastase (Homo sapiens); assay: Binding affinity to human leukocyte elastase at 2.5 uM incubated for 20 mins post HEK cell lysate addition by Coomassie brilliant blue G-250 staining based assay; how it was run: as §4
[21] = target: T1, Neutrophil elastase (Homo sapiens); assay: Inhibition of human leukocyte elastase at 2.5 uM preincubated with sivelestat for 5 mins followed by compound addition measured after 20 mins in presence of sivelestat by in gel fluorescence detection based SDS-PAGE analysis
How it was run: (§5)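 It was then incubated with 2.5 μM probe. Samples were resolved by SDS-PAGE, read by in-gel fluorescence and then by Coomassie staining.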

[22] = target: T1, Neutrophil elastase (Homo sapiens); assay: Inhibition of human leukocyte elastase at 2.5 uM preincubated with sivelestat for 5 mins followed by compound addition measured after 20 mins in presence of sivelestat by Coomassie brilliant blue G-250 staining based assay; how it was run: as §5

SMILES | inhibition [1] | Ratio [2] [M⁻¹ s⁻¹] | Ratio [3] [M⁻¹ s⁻¹] | inhibition [4] [%] | inhibition [5] [%] | inhibition (Bos taurus [6]) [%] | inhibition [7] [%] | inhibition [8] [%] | inhibition (Bos taurus [9]) [%] | further results
CSc1ccc(OP(=O)(Oc2ccc(SC)cc2)[C@@H](NC(=O)[C@@H]2CCCN2C(=O)[C@@H](NC(=O)OC(C)(C)C)C(C)C)C(C)C)cc1 | Tde | 399000 | 7990 | > 90 | > 90 | > 90 | > 90 | > 90 | > 90 | inhibition [10]: Active
CSc1ccc(OP(=O)(Oc2ccc(SC)cc2)[C@H](NC(=O)[C@@H]2CCCN2C(=O)[C@@H](NC(=O)OC(C)(C)C)C(C)C)C(C)C)cc1 | Tde | 1000 |  | > 90 | > 90 | > 90 | > 90 | > 90 | > 90 | inhibition [11]: > 90%
CSc1ccc(OP(=O)(Oc2ccc(SC)cc2)[C@@H](NC(=O)[C@@H]2CCCN2C(=O)[C@@H](NC(=O)Cn2cc(-c3ccc(C4=C5C(C)=CC(C)=[N+]5[B-](F)(F)n5c(C)cc(C)c54)cc3)nn2)C(C)C)C(C)C)cc1 |  | 88400 | 1440 | > 90 | > 90 | > 90 | > 90 | > 90 |  | Ratio (Bos taurus [12]): 565 M⁻¹ s⁻¹; inhibition [13]: Active; Activity [14]: Active; Activity [15]: Active; Activity [16]: Active; Activity [17]: Active; Activity [18]: Active; Activity [19]: Active; Activity [20]: Active; inhibition [21]: inactive; inhibition [22]: inactive
CC(C)(C)C(=O)Oc1ccc(S(=O)(=O)Nc2ccccc2C(=O)NCC(=O)O)cc1 |  |  |  |  |  |  |  |  |  | inhibition [2]: Dose-dependent effect
